Experimental findings from ChEMBL document CHEMBL1128433, “Novel 1,2-dithiins: synthesis, molecular modeling studies, and antifungal activity” (1995) are described below.

Values after ≈ are worked out from the molar mass of the structure shown.

What all share (type): functional
For assay [1], the system named is Candida albicans. Nature of the assay: Antifungal activity against candida albicans A-26. In a few lines:
(§1)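 Candida grown 24 h at 35 °C on YM agar, then 6 h at 35 °C with rotation in GYB broth (2% glucose, 1% yeast extract). Final inoculum 2 × 10^3 cfu/mL. 96-well SAB broth microdilution, 2-fold series from ethanol or DMSO solutions. 24 h at 35 °C; MIC = lowest concentration without visible growth. Amphotericin B reference.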

Assay [2] has as its system Candida albicans. Briefly: Antifungal activity against candida albicans B-311. In a few lines: as §1
For the next assay, the system named is Candida tropicalis. Briefly: Antifungal activity against candida tropicalis 1525. In a few lines:
as §1

Assay [3] relates to Cryptococcus neoformans. Briefly: Antifungal activity against cryptococcus neoformans MI-106. In a few lines:
(§2)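 C. neoformans grown on YM agar 48 h at 35 °C, then 6 h in GYB broth at 35 °C with rotation. Final inoculum 2 × 10^4 cfu/mL. SAB broth microdilution with 2-fold serial dilutions (compound in ethanol or DMSO). Incubated 48 h at 35 °C; MIC read visually as the lowest concentration with no growth. Amphotericin B reference.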

In assay [4] the test system is Candida albicans. Nature of the assay: Antifungal activity against candida albicans. The gist of the method:
as §1

The subject of the next assay is Candida parapsilosis. Nature of the assay: Antifungal activity against candida parapsilosis CP18. The note with it: Lodderomyces parapsilosis. In a few lines:
as §1

The subject of assay [5] is Cryptococcus neoformans. Nature of the assay: Antifungal activity against cryptococcus neoformans. The gist of the method: as §2
Assay [6] has as its system Aspergillus fumigatus. Nature of the assay: Antifungal activity against aspergillus fumigatus. The gist of the method: (§3)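 A. fumigatus grown on SAB agar 3–4 d at 35 °C; conidia used as inoculum at final 1 × 10^3 cfu/mL. Broth microdilution in SAB broth, 2-fold serial dilutions of compound dissolved in ethanol or DMSO. Incubated 48 h at 35 °C. MIC read by eye as the lowest concentration with no visible growth. Amphotericin B reference.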

For the next assay, the system named is Pichia kudriavzevii. Nature of the assay: Antifungal activity against candida krusei GK7831. The gist of the method:
as §1

For the next assay, the system named is Trichophyton rubrum. Briefly: Antifungal activity against Trichophyton rubrum ATCC 18762. The gist of the method: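 T. rubrum grown on SAB agar 5–7 d at 25 °C; conidia as inoculum, final 1 × 10^4 cfu/mL. Compounds in ethanol or DMSO, 2-fold serial dilutions in SAB broth in 96-well plates. Incubated 7 d at 25 °C. MIC taken as the lowest concentration with no visible growth versus the growth-control wells. Amphotericin B was the reference.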

Assay [7] concerns Aspergillus fumigatus. Nature of the assay: Antifungal activity against aspergillus fumigatus WM-1. The gist of the method:
as §3

Consider `OCC1=CC=C(/C=N/O)SS1`, for which the minimal inhibitory concentration (MIC) against Candida albicans [1] stood at 1.6 µg/mL (≈ 8.45 µM); in the assay with Candida albicans [2], 1.6 µg/mL (≈ 8.45 µM); in the assay on Candida tropicalis it was 6.3 µg/mL (≈ 33.3 µM); in the assay on Cryptococcus neoformans [3], 1.6 µg/mL (≈ 8.45 µM); in the assay on Candida albicans [4], 1.6 µg/mL (≈ 8.45 µM); against Candida parapsilosis it was 3.1 µg/mL (≈ 16.4 µM). Besides, the MIC with Cryptococcus neoformans [5] came out at 1.6 µg/mL (≈ 8.45 µM); in the assay on Aspergillus fumigatus [6], 1.6 µg/mL (≈ 8.45 µM); in the assay with Pichia kudriavzevii, 6.3 µg/mL (≈ 33.3 µM); in the assay with Trichophyton rubrum, 0.8 µg/mL (≈ 4.23 µM); in the assay on Aspergillus fumigatus [7] it was 1.6 µg/mL (≈ 8.45 µM).
For `OCC1=CC=C(COc2ccccc2C(F)(F)F)SS1`, the MIC with Candida albicans [4] was 25 µg/mL (≈ 78 µM); in the assay with Cryptococcus neoformans [5] it was 6.3 µg/mL (≈ 19.7 µM); against Aspergillus fumigatus [6] it was 50 µg/mL (≈ 156 µM).
For `COC(=O)c1ccc(OCC2=CC=C(CO)SS2)cc1`, in that order: 3.1 µg/mL (≈ 9.99 µM), 3.1 µg/mL (≈ 9.99 µM) and 12.5 µg/mL (≈ 40.3 µM).
In the same order, the values of `[N-]=[N+]=NCC1=CC=C(CCl)SS1` are 25 µg/mL (≈ 114 µM), 6.3 µg/mL (≈ 28.7 µM) and 50 µg/mL (≈ 228 µM).
In the same order, the values of `Cc1ccc(S(=O)(=O)NC(=O)OCC2=CC=C(CO)SS2)cc1` are 100 µg/mL (≈ 268 µM), 50 µg/mL (≈ 134 µM) and 100 µg/mL (≈ 268 µM).
As to `CC(=O)OCC1=CC=C(CO)SS1`, the MIC amounted to 1.25 µg/mL (≈ 5.73 µM) against Candida tropicalis; 3.1 µg/mL (≈ 14.2 µM) with Candida albicans [4]; 1.25 µg/mL (≈ 5.73 µM) with Candida parapsilosis; 0.2 µg/mL (≈ 0.916 µM) in the assay on Cryptococcus neoformans [5]; 0.4 µg/mL (≈ 1.83 µM) against Aspergillus fumigatus [6]; 1.25 µg/mL (≈ 5.73 µM) against Pichia kudriavzevii. In the assay with Trichophyton rubrum, this compound gave an MIC of 0.31 µg/mL (≈ 1.42 µM).
For `O=C(Nc1ccccc1O)OCC1=CC=C(CO)SS1`, the minimum inhibitory concentration (MIC) came out at 100 µg/mL (≈ 321 µM) in the assay on Candida albicans [4], 50 µg/mL (≈ 161 µM) with Cryptococcus neoformans [5] and 50 µg/mL (≈ 161 µM) in the assay with Aspergillus fumigatus [6].
`OCC1=CC=C(COc2ccccc2F)SS1`: the MIC in the assay with Candida albicans [4] was found to be 3.1 µg/mL (≈ 11.5 µM); with Cryptococcus neoformans [5], 1.6 µg/mL (≈ 5.92 µM); with Aspergillus fumigatus [6], 3.1 µg/mL (≈ 11.5 µM).
Turning to `N#C/C=C/C1=CC=C(CO)SS1`, the MIC in the assay on Candida albicans [4] was 12.5 µg/mL (≈ 63.4 µM); against Cryptococcus neoformans [5], 3.1 µg/mL (≈ 15.7 µM); in the assay on Aspergillus fumigatus [6], 6.3 µg/mL (≈ 31.9 µM).
On to `COC(=O)c1ccccc1OCC1=CC=C(CO)SS1`, for which the MIC is 6.3 µg/mL (≈ 20.3 µM) against Candida albicans [4], 6.3 µg/mL (≈ 20.3 µM) against Cryptococcus neoformans [5] and 12.5 µg/mL (≈ 40.3 µM) in the assay with Aspergillus fumigatus [6].
Turning to `COC(=O)/C=C/C1=CC=C(CO)SS1`, the minimum inhibitory concentration (MIC) against Candida albicans [4], with Cryptococcus neoformans [5] and against Aspergillus fumigatus [6] was 6.3 µg/mL (≈ 27.4 µM) each time.
`O=c1ccc([N+](=O)[O-])cn1CC1=CC=C(CO)SS1`: the values for the minimal inhibitory concentration (MIC) with Candida albicans [4], in the assay on Cryptococcus neoformans [5] and against Aspergillus fumigatus [6] were > 100 µg/mL, 100 µg/mL (≈ 335 µM) and > 100 µg/mL, respectively.
Consider `O=C(NCC1=CC=C(CO)SS1)Nc1ccccc1O`, for which the minimal inhibitory concentration (MIC) against Candida albicans [4], in the assay on Cryptococcus neoformans [5] and in the assay on Aspergillus fumigatus [6] was > 100 µg/mL each time.
In the case of `N#CC1=CC=C(CO)SS1`, the figures for the MIC in the assay on Candida albicans [4], with Cryptococcus neoformans [5] and with Aspergillus fumigatus [6] were 0.8 µg/mL (≈ 4.67 µM), 0.8 µg/mL (≈ 4.67 µM) and 1.6 µg/mL (≈ 9.34 µM), respectively.
As for `OCC1=CC=C(COc2ccccn2)SS1`, the MIC in the assay on Candida albicans [4], in the assay with Cryptococcus neoformans [5] and in the assay with Aspergillus fumigatus [6] was 3.1 µg/mL (≈ 12.2 µM) throughout.
For `CC(=O)OCC1=CC=C(COC(C)=O)SS1`, the values for the MIC in the assay on Candida albicans [4], against Cryptococcus neoformans [5] and in the assay with Aspergillus fumigatus [6] were 1.25 µg/mL (≈ 4.8 µM), 0.63 µg/mL (≈ 2.42 µM) and 0.63 µg/mL (≈ 2.42 µM), respectively.
Turning to `O=C(OCC1=CC=C(CO)SS1)c1ccccc1`, the MIC was 6.3 µg/mL (≈ 22.5 µM) in the assay with Candida albicans [4], 3.1 µg/mL (≈ 11.1 µM) in the assay on Cryptococcus neoformans [5] and 3.1 µg/mL (≈ 11.1 µM) against Aspergillus fumigatus [6].
On to `O=C(OCC1=CC=C(CO)SS1)C1CC1`, for which the minimum inhibitory concentration (MIC) came to 1.25 µg/mL (≈ 5.12 µM) with Candida tropicalis; 3.1 µg/mL (≈ 12.7 µM) in the assay on Candida albicans [4]; 2.5 µg/mL (≈ 10.2 µM) against Candida parapsilosis; 1.6 µg/mL (≈ 6.55 µM) against Cryptococcus neoformans [5]; 0.4 µg/mL (≈ 1.64 µM) in the assay with Aspergillus fumigatus [6]; 1.25 µg/mL (≈ 5.12 µM) in the assay on Pichia kudriavzevii. In the assay with Trichophyton rubrum, this compound yielded an MIC of 0.31 µg/mL (≈ 1.27 µM).
For `CO/N=C/C1=CC=C(/C=N/OC)SS1`, the MIC came out at 0.8 µg/mL (≈ 3.47 µM) against Candida albicans [4], 1.6 µg/mL (≈ 6.95 µM) against Cryptococcus neoformans [5] and 6.3 µg/mL (≈ 27.4 µM) against Aspergillus fumigatus [6].
Take `[N-]=[N+]=NCC1=CC=C(CO)SS1`: the MIC against Candida albicans [4], with Cryptococcus neoformans [5] and against Aspergillus fumigatus [6] was 0.25 µg/mL (≈ 1.24 µM) throughout.
Take `C#Cc1cccc(OCC2=CC=C(CO)SS2)c1`: the minimum inhibitory concentration (MIC) against Candida albicans [4] turned out to be 1.6 µg/mL (≈ 5.79 µM); against Cryptococcus neoformans [5] it was 1.6 µg/mL (≈ 5.79 µM); against Aspergillus fumigatus [6], 6.3 µg/mL (≈ 22.8 µM).
For `O=C(OCC1=CC=C(COC(=O)C2CC2)SS1)C1CC1`, the MIC stood at 6.3 µg/mL (≈ 20.2 µM) with Candida albicans [4], 3.1 µg/mL (≈ 9.92 µM) against Cryptococcus neoformans [5] and 1.6 µg/mL (≈ 5.12 µM) with Aspergillus fumigatus [6].
As for `O/N=C/C1=CC=C(/C=N/O)SS1`, the MIC with Candida albicans [1] was determined as 0.2 µg/mL (≈ 0.989 µM); with Candida albicans [2], 0.1 µg/mL (≈ 0.494 µM); in the assay with Candida tropicalis, 1.6 µg/mL (≈ 7.91 µM); against Cryptococcus neoformans [3], 1.6 µg/mL (≈ 7.91 µM); in the assay with Candida albicans [4], 0.1 µg/mL (≈ 0.494 µM); against Candida parapsilosis it was 0.2 µg/mL (≈ 0.989 µM). Also, the MIC against Cryptococcus neoformans [5] was 0.8 µg/mL (≈ 3.96 µM); with Aspergillus fumigatus [6] it was 0.4 µg/mL (≈ 1.98 µM); in the assay on Pichia kudriavzevii, 6.3 µg/mL (≈ 31.1 µM); with Trichophyton rubrum, 0.05 µg/mL (≈ 0.247 µM); against Aspergillus fumigatus [7], 0.2 µg/mL (≈ 0.989 µM).
With `CO/N=C/C1=CC=C(CO)SS1`, the MIC against Candida albicans [4], against Cryptococcus neoformans [5] and against Aspergillus fumigatus [6] was 6.3 µg/mL (≈ 31 µM) in each case.
For `O=[N+]([O-])c1ccc(OCC2=CC=C(CO)SS2)nc1`, the MIC against Candida albicans [4] was determined as 0.2 µg/mL (≈ 0.67 µM); in the assay on Cryptococcus neoformans [5] it was 0.1 µg/mL (≈ 0.335 µM); in the assay with Aspergillus fumigatus [6] it was 0.4 µg/mL (≈ 1.34 µM).
With `COC(=O)c1cccc(OCC2=CC=C(CO)SS2)c1`, the MIC came to 3.1 µg/mL (≈ 9.99 µM) against Candida albicans [4], 6.3 µg/mL (≈ 20.3 µM) with Cryptococcus neoformans [5] and 25 µg/mL (≈ 80.5 µM) against Aspergillus fumigatus [6].
Take `O=C(NCC1=CC=C(CO)SS1)c1ccccc1O`: the MIC is > 100 µg/mL against Candida albicans [4], 100 µg/mL (≈ 339 µM) in the assay on Cryptococcus neoformans [5] and > 100 µg/mL with Aspergillus fumigatus [6].
Regarding `OCC1=CC=C(CO)SS1`, the MIC was found to be 16 µg/mL (≈ 90.8 µM) in the assay with Candida albicans [4], 31 µg/mL (≈ 176 µM) in the assay on Cryptococcus neoformans [5] and 2 µg/mL (≈ 11.3 µM) against Aspergillus fumigatus [6].
In the same order, the values of `OCC1=CC=C(COc2ccccc2O)SS1` are 6.3 µg/mL (≈ 23.5 µM), 25 µg/mL (≈ 93.2 µM) and 12.5 µg/mL (≈ 46.6 µM).
